Source: ChEMBL document CHEMBL1126664, “Pyrazoline bisphosphonate esters as novel antiinflammatory and antiarthritic agents” (1993)

Experiments:
Assay type in all cases: functional
Rattus norvegicus [1] = test: Inhibition of rat adjuvant induced polyarthritis (AIP) at the dose of 100 mg/kg in the non-injected paw
Procedure, shortened: (§1)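 Rats received adjuvant (M. tuberculosis in mineral oil) into the left hindpaw on day 0. Compounds in sterile saline, pH 7.0, were given sc once daily for 28 days, with sc vehicle arthritic controls. Paw volume change in injected and noninjected hindpaws was measured on day 28 by mercury-displacement plethysmography.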

Rattus norvegicus [2] = test: Inhibition of rat adjuvant induced polyarthritis (AIP) at the dose of 15 mg/kg in the non-njected paw; procedure, shortened: as §1
Mus musculus [3] = test: Inhibition of delayed type hypersensitivity granuloma results at 100 mg/kg in wet weight
Procedure, shortened: (§2)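 Groups of 10 female CF-1 mice (25 g) were sensitised sc over the inguinal lymph node with mBSA emulsion in Freund's incomplete adjuvant plus dextran. Two mBSA-soaked hydroxyapatite disks were implanted per mouse. Sc dosing ran daily from implantation to day 9, then granulomas were excised for wet and dry weights. Student's paired t test.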

Mus musculus [4] = test: Inhibition of antigen-induced arthritis (AIA) in mice at the dose of 200 mg/kg in the non-injected paw
Mus musculus [5] = test: Inhibition of antigen-induced arthritis (AIA) in mice at the dose of 100 mg/kg in the non-injected paw
Mus musculus [6] = test: Inhibition of antigen-induced arthritis (AIA) in mice at the dose of 50 mg/kg in the non-injected paw
Mus musculus [7] = test: Inhibition of delayed type hypersensitivity granuloma results at 100 mg/kg in dry weight; procedure, shortened: as §2
Rattus norvegicus [8] = test: Inhibition of rat adjuvant induced polyarthritis (AIP) at the dose of 100 mg/kg in the injected paw; procedure, shortened: as §1
Rattus norvegicus [9] = test: Inhibition of rat adjuvant induced polyarthritis (AIP) at the dose of 15 mg/kg in the injected paw; procedure, shortened: as §1
Mus musculus [10] = test: Inhibition of delayed type hypersensitivity granuloma results at 25 mg/kg in wet weight; procedure, shortened: as §2
Rattus norvegicus [11] = test: Inhibition of rat adjuvant-induced polyarthritis (AIP) at the dose of 5 mg/kg in the non-injected paw; procedure, shortened: as §1
Mus musculus [12] = test: Inhibition of delayed type hypersensitivity granuloma results at 50 mg/kg in wet weight; procedure, shortened: as §2
Mus musculus [13] = test: Inhibition of delayed type hypersensitivity granuloma results at 25 mg/kg in dry weight; procedure, shortened: as §2
Rattus norvegicus [14] = test: Inhibition of rat adjuvant-induced polyarthritis (AIP) at the dose of 100 mg/kg in the non-injected paw; procedure, shortened: as §1
Mus musculus [15] = test: Inhibition of antigen induced arthritis (AIA) in mice at the dose of 100 mg/kg
Procedure, shortened: (§3)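 Mice were immunised, boosted after 7 days, and challenged 14 days later with 200 μg mBSA in saline into the left rear stifle joint. Dosing was sc in saline at pH 7.0, 5 of 7 days, from challenge (day 0) to day 28. H&E sagittal joint sections were graded 1–5 each for soft tissue inflammation, pannus, and cartilage and bone erosion, then summed (max 20). One-way ANOVA vs vehicle.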

Rattus norvegicus [16] = test: Inhibition of rat adjuvant-induced polyarthritis (AIP) at the dose of 15 mg/kg in the non-injected paw; procedure, shortened: as §1
Rattus norvegicus [17] = test: Inhibition of rat adjuvant-induced polyarthritis (AIP) at the dose of 60 mg/kg in the non-injected paw; procedure, shortened: as §1
Rattus norvegicus [18] = test: Inhibition of rat adjuvant induced polyarthritis (AIP) at the dose of 60 mg/kg in the injected paw; procedure, shortened: as §1
Rattus norvegicus [19] = test: Inhibition of rat adjuvant induced polyarthritis (AIP) at the dose of 5 mg/kg in the injected paw; procedure, shortened: as §1
Mus musculus [20] = test: Inhibition of antigen induced arthritis (AIA) in mice at the dose of 50 mg/kg; procedure, shortened: as §3
Mus musculus [21] = test: Inhibition of delayed type hypersensitivity granuloma results at 50 mg/kg in dry weight; procedure, shortened: as §2
Rattus norvegicus [22] = test: Inhibition of rat adjuvant induced polyarthritis (AIP) at the dose of 15 mg/kg in the non-injected paw; procedure, shortened: as §1
Mus musculus [23] = test: Inhibition of antigen-induced arthritis (AIA) in mice at the dose of 100 mg/kg; procedure, shortened: as §3
Rattus norvegicus [24] = test: Inhibition of rat adjuvant-induced arthritis (AIP) at the dose of 15 mg/kg in the non-injected paw; procedure, shortened: as §1
Rattus norvegicus [25] = test: Inhibition of rat adjuvant-induced arthritis (AIP) at the dose of 100 mg/kg in the non-injected paw; procedure, shortened: as §1
Mus musculus [26] = test: Inhibition of antigen-induced arthritis (AIA) in mice at the dose of 50 mg/kg; procedure, shortened: as §3
Rattus norvegicus [27] = test: Inhibition of rat adjuvant induced arthritis (AIP) at the dose of 60 mg/kg in the non-injected paw; procedure, shortened: as §1
Rattus norvegicus [28] = test: Inhibition of rat adjuvant induced arthritis (AIP) at the dose of 5 mg/kg in the non-injected paw; procedure, shortened: as §1
Rattus norvegicus [29] = test: Inhibition of rat adjuvant induced arthritis (AIP) at the dose of 15 mg/kg in the non-injected paw; procedure, shortened: as §1
Mus musculus [30] = test: Inhibition of antigen-induced arthritis (AIA) in mice at the dose of 25 mg/kg; procedure, shortened: as §3
Mus musculus [31] = test: Inhibition of antigen-induced arthritis (AIA) in mice at the dose of 200 mg/kg; procedure, shortened: as §3
Rattus norvegicus [32] = test: Inhibition of rat adjuvant induced arthritis (AIP) at the dose of 100 mg/kg in the non-injected paw; procedure, shortened: as §1

SMILES	inhibition in vivo at 100 mg/kg (Rattus norvegicus [1]) [%]	inhibition in vivo at 100 mg/kg (Mus musculus [3]) [%]	inhibition in vivo at 100 mg/kg (Mus musculus [7]) [%]	inhibition in vivo at 100 mg/kg (Rattus norvegicus [8]) [%]	inhibition in vivo at 15 mg/kg (Rattus norvegicus [9]) [%]	inhibition in vivo at 100 mg/kg (Mus musculus [23]) [%]	also measured
CCOP(=O)(OCC)C1(P(=O)(OCC)OCC)CC(C(=O)C2CCCCC2)=NN1	29	33	31	16	9	–	inhibition in vivo at 15 mg/kg (Rattus norvegicus [2]): 14%; inhibition in vivo at 200 mg/kg (Mus musculus [4]): 11%; inhibition in vivo at 100 mg/kg (Mus musculus [5]): 3%; inhibition in vivo at 50 mg/kg (Mus musculus [6]): 30%
CCOP(=O)(OCC)C1(P(=O)(OCC)OCC)CC(C(=O)C(C)(C)C)=NN1	–	65	59	21	21	–	inhibition in vivo at 25 mg/kg (Mus musculus [10]): 46%; inhibition in vivo at 5 mg/kg (Rattus norvegicus [11]): 64%; inhibition in vivo at 50 mg/kg (Mus musculus [12]): 51%; inhibition in vivo at 25 mg/kg (Mus musculus [13]): 38%; inhibition in vivo at 100 mg/kg (Rattus norvegicus [14]): 76%; inhibition in vivo at 100 mg/kg (Mus musculus [15]): 16%; inhibition in vivo at 15 mg/kg (Rattus norvegicus [16]): 55%; inhibition in vivo at 60 mg/kg (Rattus norvegicus [17]): 64%; inhibition in vivo at 60 mg/kg (Rattus norvegicus [18]): 38%; inhibition in vivo at 5 mg/kg (Rattus norvegicus [19]): 27%; inhibition in vivo at 50 mg/kg (Mus musculus [20]): 28%; inhibition in vivo at 50 mg/kg (Mus musculus [21]): 48%
CCOP(=O)(OCC)C1(P(=O)(OCC)OCC)CC(C(=O)c2ccc(Cl)cc2Cl)=NN1	12	55	44	0	3	0	inhibition in vivo at 15 mg/kg (Rattus norvegicus [22]): 38%
CCOP(=O)(OCC)C1(P(=O)(OCC)OCC)CC(C(=O)c2ccc(Cl)cc2)=NN1	–	28	33	–	–	–	–
CCOP(=O)(OCC)C1(P(=O)(OCC)OCC)CC(C(=O)c2ccccc2)=NN1Cc1cccc(CN2N=C(C(=O)c3ccccc3)CC2(P(=O)(OCC)OCC)P(=O)(OCC)OCC)c1	–	–	-31	–	–	–	–
CCOP(=O)(OCC)C1(P(=O)(OCC)OCC)CC(C(=O)c2cccc(C)c2)=NN1	–	41	41	3	6	–	inhibition in vivo at 100 mg/kg (Mus musculus [5]): 16%; inhibition in vivo at 15 mg/kg (Rattus norvegicus [24]): 54%; inhibition in vivo at 100 mg/kg (Rattus norvegicus [25]): 50%
CCOP(=O)(OCC)C1(P(=O)(OCC)OCC)CC(C(=O)c2ccccc2F)=NN1	–	20	17	–	–	–	–
CCOP(=O)(OCC)C1(P(=O)(OCC)OCC)CC(C(=O)c2ccccc2)=NN1	–	56	51	13	25	48	inhibition in vivo at 50 mg/kg (Mus musculus [26]): 35%; inhibition in vivo at 25 mg/kg (Mus musculus [10]): 36%; inhibition in vivo at 50 mg/kg (Mus musculus [12]): 33%; inhibition in vivo at 25 mg/kg (Mus musculus [13]): 42%; inhibition in vivo at 60 mg/kg (Rattus norvegicus [27]): 56%; inhibition in vivo at 60 mg/kg (Rattus norvegicus [18]): 23%; inhibition in vivo at 5 mg/kg (Rattus norvegicus [28]): 50%; inhibition in vivo at 5 mg/kg (Rattus norvegicus [19]): 28%; inhibition in vivo at 15 mg/kg (Rattus norvegicus [29]): 31%; inhibition in vivo at 25 mg/kg (Mus musculus [30]): 16%; inhibition in vivo at 50 mg/kg (Mus musculus [21]): 42%; inhibition in vivo at 200 mg/kg (Mus musculus [31]): 48%; inhibition in vivo at 100 mg/kg (Rattus norvegicus [32]): 50%
CCOP(=O)(OCC)C1(P(=O)(OCC)OCC)CC(C(=O)c2ccc(OC)cc2)=NN1	16	35	50	0	12	23	inhibition in vivo at 15 mg/kg (Rattus norvegicus [22]): 17%
